Measurements as given in article PMC13322713 (Molecular imaging and biology, 2025).
Several values for one entry are separate records, joined by “and”; a condition that tells them apart may be missing. Equal values may be shown once.

Tests used:
[1] = Lipophilicity logD7.4, octanol/PBS partitioning; type: physicochemical; conditions: pH 7.4
[2] = system: pancreatic BxPC-3 (αvβ6 +) cells; experiment: Cell binding and internalization, BxPC-3 cells; type: cell-based
How it was run: (§1)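 Cells cultured at 37 °C, 5% CO2 with 10% FBS and 1% PSG: puromycin-containing DMEM for the DX3 pair, RPMI for BxPC-3. Integrin expression was checked by flow cytometry beforehand. The radiotracer was incubated 1 h with 3.75 × 10^6 cells per experiment in PBS containing calcium and magnesium, with non-fat dry milk blocking. Internalization was at 37 °C. Bound and internalized fractions are expressed as % of total radioactivity, quadruplicate, mean ± SD.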

integrin αvβ6 = integrin αvβ6 (Homo sapiens, UniProt P06756+P18564); experiment: Competitive binding ELISA against Bt-LAP; conditions: ratio of ELISA IC50s
How it was run: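 Competitive ELISAs used biotinylated LAP as ligand for integrin αvβ6 and biotinylated vitronectin for αvβ3. IC50s came from a sigmoidal fit of binding over a peptide concentration range. The ratio is αvβ3 IC50 divided by αvβ6 IC50.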

[3] = Whole-body radioactivity / excretion during PET/CT study; parameters: species or system mice; conditions: female, athymic nude, mouse, in vivo, iv, 0.175 nmol per injection, total radioactivity
DX3puroβ6 (αvβ6 +) cells = experiment: Cell binding and internalization, DX3puroβ6 cells; type: cell-based
How it was run: as §1

[4] = system: BxPC-3 tumor-bearing mice; experiment: Biodistribution in BxPC-3 tumor-bearing mice; type: in vivo
How it was run: (§2)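 Female athymic nude mice, inoculated subcutaneously with 5 × 10^6 BxPC-3 cells in RPMI/Matrigel (1/1 v/v), used at ~0.5 cm tumor diameter (approx. 3 weeks). Isoflurane-anesthetized mice received the tail-vein radiotracer in PBS at 2.2–3.3 MBq, with mass held at 0.175 nmol by adding nonmetallated compound. Tissues collected 1, 2 and 4 h p.i. (n = 4 per time point), rinsed, γ-counted, and expressed as decay-corrected %ID/g, mean ± SD.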

[5] = Biodistribution in BxPC-3 tumor-bearing mice; type: in vivo; conditions: female, athymic nude, mouse, iv, 0.175 nmol per injection, total radioactivity
How it was run: as §2

DX3puro (αvβ6 −) cells = experiment: Cell binding and internalization, DX3puro cells; type: cell-based; conditions: 1 h, 3.75 × 10^6 cells/experiment, mean ± SD, n = 4
How it was run: as §1

integrin αvβ6, sequence (P06756 31-1048): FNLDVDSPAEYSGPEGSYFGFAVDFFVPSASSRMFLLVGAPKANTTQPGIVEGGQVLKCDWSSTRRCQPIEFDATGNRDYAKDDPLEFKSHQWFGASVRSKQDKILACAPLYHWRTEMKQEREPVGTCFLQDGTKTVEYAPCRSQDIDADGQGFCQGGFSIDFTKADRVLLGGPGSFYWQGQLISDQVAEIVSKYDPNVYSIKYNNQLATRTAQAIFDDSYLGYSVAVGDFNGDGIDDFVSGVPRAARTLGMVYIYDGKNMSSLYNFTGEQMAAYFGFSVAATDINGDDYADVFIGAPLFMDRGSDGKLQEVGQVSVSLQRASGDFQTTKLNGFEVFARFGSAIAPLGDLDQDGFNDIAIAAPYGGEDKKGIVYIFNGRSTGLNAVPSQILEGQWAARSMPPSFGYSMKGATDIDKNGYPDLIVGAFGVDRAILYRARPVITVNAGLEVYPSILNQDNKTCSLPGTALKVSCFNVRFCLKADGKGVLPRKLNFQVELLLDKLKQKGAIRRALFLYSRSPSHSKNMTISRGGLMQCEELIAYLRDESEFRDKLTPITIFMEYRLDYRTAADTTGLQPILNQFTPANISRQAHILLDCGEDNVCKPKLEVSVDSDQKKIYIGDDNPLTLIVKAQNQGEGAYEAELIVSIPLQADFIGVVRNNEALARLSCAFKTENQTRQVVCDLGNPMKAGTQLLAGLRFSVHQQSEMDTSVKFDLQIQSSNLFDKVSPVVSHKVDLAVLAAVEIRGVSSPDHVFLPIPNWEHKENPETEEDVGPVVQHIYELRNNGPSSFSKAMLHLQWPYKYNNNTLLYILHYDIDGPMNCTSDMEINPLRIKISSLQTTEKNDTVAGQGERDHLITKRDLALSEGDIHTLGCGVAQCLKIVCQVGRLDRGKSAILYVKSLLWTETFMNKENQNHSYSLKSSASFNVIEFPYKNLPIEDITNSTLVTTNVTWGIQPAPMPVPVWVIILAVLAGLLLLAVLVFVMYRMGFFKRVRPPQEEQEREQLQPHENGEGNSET
integrin αvβ6, sequence (P18564 22-788): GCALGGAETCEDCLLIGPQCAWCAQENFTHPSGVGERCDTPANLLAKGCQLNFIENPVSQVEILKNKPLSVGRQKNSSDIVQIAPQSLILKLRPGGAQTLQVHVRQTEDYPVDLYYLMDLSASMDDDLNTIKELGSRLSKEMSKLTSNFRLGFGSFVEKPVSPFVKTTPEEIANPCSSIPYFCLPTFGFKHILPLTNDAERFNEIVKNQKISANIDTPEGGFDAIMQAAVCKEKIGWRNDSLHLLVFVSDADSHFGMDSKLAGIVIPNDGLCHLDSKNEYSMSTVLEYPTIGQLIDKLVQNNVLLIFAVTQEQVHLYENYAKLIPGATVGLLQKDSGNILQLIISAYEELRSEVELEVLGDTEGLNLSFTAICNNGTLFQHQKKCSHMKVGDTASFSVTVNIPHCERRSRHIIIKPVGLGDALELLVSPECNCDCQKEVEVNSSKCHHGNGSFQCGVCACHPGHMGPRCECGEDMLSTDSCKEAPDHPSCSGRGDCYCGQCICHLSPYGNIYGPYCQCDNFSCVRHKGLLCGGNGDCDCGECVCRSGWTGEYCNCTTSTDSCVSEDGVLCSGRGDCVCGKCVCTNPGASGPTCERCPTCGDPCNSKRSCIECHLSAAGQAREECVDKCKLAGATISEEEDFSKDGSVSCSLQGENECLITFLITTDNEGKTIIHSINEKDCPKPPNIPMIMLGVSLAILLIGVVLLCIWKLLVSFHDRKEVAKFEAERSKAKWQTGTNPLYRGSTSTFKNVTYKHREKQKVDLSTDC

In the case of CC(C)C[C@H](NC(=O)[C@H](CC(=O)O)NC(=O)CNC(=O)[C@H](CCCNC(=N)N)NC(=O)[C@H](CC(C)C)NC(=O)[C@H](CC(N)=O)NC(=O)[C@@H]1CCCN1C(=O)[C@@H](NC(=O)CNC(=O)[C@H](CC(N)=O)NC(=O)CNC(=O)CCOCCOCCOCCOCCOCCOCCOCCOCCOCCOCCOCCOCCOCCOCCOCCOCCOCCOCCOCCOCCOCCOCCOCCOCCOCCOCCOCCOCCNC(=O)CN1CCN(CC(=O)O)CCN(CC(=O)O)CC1)C(C)C)C(=O)N[C@@H](CCC(N)=O)C(=O)N[C@H](C(=O)N[C@@H](CC(C)C)C(=O)NCC(=O)N[C@@H](CCC(N)=O)C(=O)N[C@@H](CCCNC(=N)N)C(=O)N[C@H](C(=O)NCC(=O)N[C@@H](CCCNC(=N)N)C(=O)N[C@H](C(=O)NCCOCCOCCOCCOCCOCCOCCOCCOCCOCCOCCOCCOCCOCCOCCOCCOCCOCCOCCOCCOCCOCCOCCOCCOCCOCCOCCOCCOCCC(N)=O)[C@@H](C)O)C(C)C)C(C)C [[^18F]AlF NOTA-5G], the logD [1] is reported as -2.34 ± 0.08, the Radioactivity internalized ([2]; BxPC-3, 1 h at 37 °C, abstract: of bound activity) is reported as ≥ 50% and the “Cell binding, % of total radioactivity bound” value ([2]; BxPC-3 αvβ6(+), 1 h, 3.75 × 10^6 cells/experiment, mean ± SD, n = 4) is reported as 29.1 ± 3.7%. The “IC50-ratio (αvβ3 vs αvβ6)” value (integrin αvβ6) was > 7700/1, the dose excreted at 4 h [3] was 80% and the “Ratio of cell binding DX3puroβ6 vs DX3puro” value (DX3puroβ6 (αvβ6 +) cells; 1 h) was 33/1. For the same compound, the “Ratio of internalization DX3puroβ6 vs DX3puro” value (DX3puroβ6 (αvβ6 +) cells; 1 h at 37 °C) was 96/1, the Radioactivity internalized (DX3puroβ6 (αvβ6 +) cells; DX3puroβ6, 1 h at 37 °C, abstract: of bound activity) was ≥ 50% and the “Cell binding, % of total radioactivity bound” value (DX3puroβ6 (αvβ6 +) cells; DX3puroβ6 αvβ6(+), 1 h, 3.75 × 10^6 cells/experiment, mean ± SD, n = 4) was 66% and 66.2 ± 0.8%. For the same compound, the Tumor/blood ratio ([4]; 2 h p.i.) was “greater than 15/1”, the Tumor/liver ratio ([4]; 2 h p.i.) was “greater than 15/1” and the Tumor/pancreas ratio ([4]; 2 h p.i.) was “greater than 15/1”. For the same compound, the Tumor/blood ratio ([4]; 4 h p.i.) was 162/1, the Tumor/liver ratio ([4]; 4 h p.i.) was 24/1 and the Tumor/muscle ratio ([4]; 4 h p.i.) was 6/1. For the same compound, the Tumor/pancreas ratio ([4]; 4 h p.i.) was 18/1, the “Radioactivity levels in tissues aside from kidneys and GI tract, including bone” value ([4]; all time points (1, 2, 4 h p.i.)) was ≤ 1.6 % ID/g and the tissue uptake at 1 h ([5]; BxPC-3 tumor) was 2.3 ± 0.4 %ID/g. For the same compound, the tissue uptake at 4 h ([5]; BxPC-3 tumor) was 1.8 ± 0.6 %ID/g, the tissue uptake at 1 h ([5]; blood) was 0.16 ± 0.03 %ID/g and the tissue uptake at 4 h ([5]; blood) was 0.01 ± 0.01 %ID/g. For the same compound, the excreta dose per gram or mL at 1 h ([5]; feces) was 0.7 ± 0.1 %ID/g, the excreta dose per gram or mL at 4 h ([5]; feces) was 5 ± 2.1 %ID/g and the tissue uptake at 1 h ([5]; kidneys) was 18.6 ± 6.4 %ID/g. The tissue uptake at 4 h ([5]; kidneys) was 12.5 ± 1.8 %ID/g and the “Cell binding, % of total radioactivity bound” value (DX3puro (αvβ6 −) cells) was 2% and 2.0 ± 0.2%.
